Screens: PubChem BioAssay, several laboratories
RanGTP-Impb inh – disruptors of Ran-importin-beta complex formation – biochemical, FRET, CFP-Ran, YFP-importin-beta, homogeneous, primary screen | cell-free CFP-Ran/YFP-importin-beta FRET ratio | inhibition, % (test concentration not listed) | actives 1.1% (n = 300,000) | AID 2216;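 active = more than half of the replicate wells show a fall in the fluorescence ratio signal beyond about 16%, limit read from the data, passing the limit was not always enough; inconclusive = exactly half of the replicate wells pass the set limit; inactive = fewer than half of replicates pass the limit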;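 note: 0% = DMSO wells and 100% = Ran loaded with GDP instead of GTP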
MEX-5 binding – C. elegans MEX-5 TCR-2 RNA binding activity | Q9XUB2 | MEX-5/FITC-TCR2 RNA binding, fluorescence polarization; active compounds read low | activity score (negative = inhibition of binding), % at 10 µM | actives 0.38% (n = 300,000);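 active = inhibition past about -25% in most replicates, and total fluorescence under double the plate's negative control median, limit read from the data; inconclusive = replicates evenly split on the limit, or fluorescence at least double controls; inactive = too little inhibition in most replicates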;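 note: 0% = DMSO and -100% = 5 µM competing unlabeled TCR2 RNA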
Runt-CBFb FRET – inhibitors of human RUNX1 Runt domain binding to CBFb; AID 1496; actives 0.46% (n = 220,000); inhibition, % at 20 µM; Cerulean-Runt/Venus-CBFb FRET ratio 530/480, 1 h;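 active = inhibition over about 50% at 20 µM in the single-dose screen, limit read from the data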;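 note: 0% = DMSO wells and 100% = excess unlabeled CBFb competitor control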
Target sequence (Q01196 whole entry, looked up, the tested form may be a part): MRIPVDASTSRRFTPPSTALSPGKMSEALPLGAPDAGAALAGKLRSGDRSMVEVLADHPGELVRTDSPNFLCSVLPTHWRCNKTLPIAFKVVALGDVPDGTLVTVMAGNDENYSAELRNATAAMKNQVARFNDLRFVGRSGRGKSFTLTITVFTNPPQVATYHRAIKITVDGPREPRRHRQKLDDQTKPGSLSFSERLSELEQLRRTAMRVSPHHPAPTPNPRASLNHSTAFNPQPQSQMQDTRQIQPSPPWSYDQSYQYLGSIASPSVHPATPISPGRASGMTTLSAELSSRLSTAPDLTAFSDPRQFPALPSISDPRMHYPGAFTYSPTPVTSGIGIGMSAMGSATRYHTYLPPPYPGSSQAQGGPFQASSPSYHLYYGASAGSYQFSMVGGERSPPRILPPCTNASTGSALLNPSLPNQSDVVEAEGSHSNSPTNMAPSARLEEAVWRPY
Target sequence (Q13951 whole entry, looked up, the tested form may be a part): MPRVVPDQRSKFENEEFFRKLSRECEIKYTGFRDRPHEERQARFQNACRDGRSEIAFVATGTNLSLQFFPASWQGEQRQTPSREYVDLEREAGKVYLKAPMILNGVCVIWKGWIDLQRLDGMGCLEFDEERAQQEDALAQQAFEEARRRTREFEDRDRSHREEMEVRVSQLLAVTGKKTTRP
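test system = Cerulean-tagged RUNX1 Runt domain (FRET donor) fusion protein | reagent = Venus-CBFb binding partner, 100 nM | incubation = protein complex preformed 1 h, compound exposure 1 h, room temperature, dark | detection = FRET fluorescence | read-out basis = loss of energy transfer signal | controls = 5 µM unlabeled CBFb as full-inhibition high control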
LANA-H2B inh – blocks KSHV LANA binding to histone H2A/H2B. cell-free LANA-H2A/H2B peptide, fluorescence polarization. inhibition, % (test concentration not listed). actives 0.6% (n = 320,000). AID 2629; in the data active = inhibition mostly above about 10%, no sharp cut-off; inactive = mostly below about 6.7%
EBV gp42 block – inhibitors of Epstein-Barr virus glycoprotein 42; inhibition, % (tested at 21.74 µM); AID 1085; Q1HVG2; actives 0.42% (n = 220,000); Fluorescence polarization binding assay, mP read-out; in the data active = inhibition above about 50%
Runt-SMMHC FRET – inhibitors of human RUNX1 Runt domain binding to CBFb-SMMHC | Q01196+Q13951 | Cerulean-Runt/Venus-CBFb-SMMHC FRET ratio 530/480, 1 h | inhibition, % at 20 µM | actives 0.74% (n = 220,000) | AID 1434;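 active = mean inhibition across duplicate retests at 20 µM reaching about 50%, limit read from the data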;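 note: 0% = DMSO wells and 100% = wells with excess untagged CBFb-SMMHC; inhibitors lower the FRET ratio by blocking Runt binding to CBFb-SMMHC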
Numbers without * were called inactive; i = inactive; ? = inconclusive; · = no result shown; + = active, no number. This is a sample that favours compounds with a hit; in the whole collection about 2.4% have one here.

SMILES	RanGTP-Impb inh	MEX-5 binding	Runt-CBFb FRET	LANA-H2B inh	EBV gp42 block	Runt-SMMHC FRET
O=C(O)/C=C/C(=O)NCCCc1ccccc1	5	-2	-2	2	6	-2
CCOC(=O)c1c(-c2ccc(C)o2)csc1NC(=S)NC(=O)c1ccccc1Br	2	-2	35	-1	-6	32
N=c1oc2ccc3ccccc3c2cc1-c1nc(-c2ccccc2)cs1	73*	-8	22	6	66*	29
O=S(=O)(NC1=NCCCCC1)c1ccc(Cl)cc1	-1	0	-1	+	-14	0
FC(F)(F)c1nnc2c(Sc3ccccn3)nc3ccccc3n12	8	4	16	6	-7	51*
CCOC(=O)c1sc(-c2ccc(Cl)cc2Cl)nc1O	-37	-3	-61	1	8	84*
CCOC(=O)C1CCN(C(=O)CN2C(=O)CSc3ccc(S(=O)(=O)N4CCOCC4)cc32)CC1	1	-1	·	-1	·	·
COC(=O)c1ccc(SC)cn1	0	-3	-2	-1	-4	0
CCOC(=O)[C@H]1[C@H]2COc3ccc(OC)cc3[C@@H]2N2C(=O)CN(Cc3ccccc3)C(=O)[C@@]12C	·	·	·	-2	·	·
O=C(CN1C(=O)CSc2ccc(S(=O)(=O)N3CCCCC3)cc21)NCc1ccccc1	4	-1	·	56*	·	·
O=C(Oc1cccnc1)c1ccc([N+](=O)[O-])cc1	4	1	0	1	-5	5
Cc1cc(=O)oc2cc(NC(=O)Cc3ccccc3[N+](=O)[O-])ccc12	-1	2	·	-2	·	·
COc1ccc(C2NCCc3c2[nH]c2ccccc32)cc1CN1CCc2cc(OC)c(OC)cc2C1C (stereo not drawn)	-3	3	-3	·	-10	5
O=C1/C(=C/c2cccnc2)Sc2ccccc21	?	-2	·	6	17	-36
CCNC(=O)/C(C#N)=C/c1c(N2CCN(c3ccc(OC)cc3)CC2)nc2c(C)cccn2c1=O	11	-1	·	-3	·	·
CCn1c(NC(=O)C(C)C)c2ccccc2nc1=O	7	0	2	11*	-12	-23
O=C(NC(Cc1ccccc1)C(=O)O)/C(=C\c1ccc(Br)cc1)NC(=O)c1ccc(Br)o1 (stereo not drawn)	12	-1	·	2	·	·
COc1ccc(NC(=O)c2ocnc2C)cc1OC	-3	0	-1	-1	-18	-3
O=c1cc(CN2CCN(CCO)CC2)c2cc3c(cc2o1)CCC3	0	-1	-1	-2	-8	2
CCN(CC)c1ccc(C(=O)OCc2cc(=O)oc3cc(O)ccc23)cc1	8	1	50*	-1	16	119*
Cc1cc(C)c2nc(N3CCCN(C(=O)c4cnccn4)CC3)c(C#N)cc2c1	39*	-3	11	-1	-10	31
CCO[C@H]1OC(C(=O)NC2CC2)=C[C@@H](C)[C@@H]1CCCO	1	-2	-1	2	-8	2
COc1cccc(-c2c(C#N)c(SC)nc3cc(C)nn23)c1	7	3	0	-5	-2	-4
CC(C(=O)Nc1ccc(S(=O)(=O)N2CCCCC2)cc1)N1CCN(c2ccccn2)CC1 (stereo not drawn)	-3	-2	1	138*	-1	1
CCCCN(C)CCNC(=O)CN1C(=O)CSc2ccc(S(=O)(=O)N3CCCC3)cc21	2	1	·	19*	·	·
CCCCNCCOc1ccccc1-c1ccccc1	0	1	-4	-3	9	-1
Cc1ccc(C)c(-n2c3nc(=O)[nH]c(=O)c-3cc3cc([N+](=O)[O-])ccc32)c1	·	·	45	i	59*	12
Cc1cc(C)cc(OCCNS(=O)(=O)c2cccs2)c1	-3	2	0	2	2	0
